Assay results taken from ChEMBL document CHEMBL1144722 (J Nat Prod, 2008).
Active and inactive are the calls of the source. The calls are words filed in the database; no cut-off is given here.

system: not listed separately; test: (§1) Antiproliferative activity against mouse +SA mammary epithelial cells after 4 days by MTT assay; assay type: functional, cell-based; settings: Epithelial cell, 96 h
Summary of the method: (§2)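 Highly malignant +SA mouse mammary epithelial cells kept in serum-free medium with 10 ng/mL EGF and 10 µg/mL insulin as mitogens. Seeded at 5 × 10⁴ cells/well, 6 wells/group, and fed medium containing compound at 0.01–1000 µM, compared with vehicle controls. After 4 days of culture, viable cell number was read by MTT colorimetric assay.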

| Structure (SMILES) | IC50 [µM] |
| --- | --- |
| CC(=O)O[C@H]1/C=C(\C)CC/C=C(\C)[C@H](O)C[C@@H](C(C)C)/C=C/[C@@](C)(O)C1 | 30 |
| CC(C)=CCC/C(C)=C/CC/C(C)=C/CC[C@]1(C)CCc2cc(O)cc(C)c2O1 [DELTA-TOCOTRIENOL] | 7 |
| CC(=O)/C=C/C(CC/C(C)=C/CC/C(C)=C/C(C)=O)C(C)C (stereo not given) [SECOCEMBRANOID] | 15 |
| CC(=O)O[C@H]1/C=C(\C)CC/C=C(\C)[C@@H](O)C[C@@H](C(C)C)/C=C/[C@@](C)(O)C1 | 20 |

system: Epithelial cell; test: as §1; assay type: functional, cell-based; settings: not given; summary of the method: as §2

| Structure (SMILES) | Activity |
| --- | --- |
| CCNC(=O)O[C@H]1/C=C(\C)CC/C=C(\C)CC[C@@H](C(C)C)/C=C/[C@@](C)(O)C1 | inactive |
| CC(=O)O[C@H]1/C=C(\C)CC/C=C(\C)CC[C@@H](C(C)C)/C=C/[C@@](C)(O)C1 | Active |
| C/C1=C\[C@H](OC(=O)NCc2ccccc2)C[C@](C)(O)/C=C/[C@H](C(C)C)CC/C(C)=C/CC1 | inactive |
| CC(=O)O[C@H]1/C=C(\C)CC[C@H](O)[C@@](C)(SC#N)CC[C@@H](C(C)C)/C=C/[C@@](C)(O)C1 | inactive |
| C/C1=C\[C@H](OC(=O)NCCCl)C[C@](C)(O)/C=C/[C@H](C(C)C)CC/C(C)=C/CC1 | inactive |
| CC(=O)O[C@H]1/C=C(\C)CC[C@@H]2OC(=N)S[C@@]2(C)CC[C@@H](C(C)C)/C=C/[C@@](C)(O)C1 | inactive |

system: Epithelial cell; test: Antiproliferative activity against mouse +SA mammary epithelial cells at 15 to 40 uM after 4 days by MTT assay; assay type: functional, cell-based; settings: not given; summary of the method: as §2

| Structure (SMILES) | Activity |
| --- | --- |
| CC(=O)O[C@H]1/C=C(\C)CC/C=C(\C)[C@H](O)C[C@@H](C(C)C)/C=C/[C@@](C)(O)C1 | Active |
| C/C1=C/C(=O)C[C@](C)(O)/C=C/[C@H](C(C)C)CC/C(C)=C/CC1 | Active |
| C/C1=C\C(=O)C[C@](C)(O)/C=C/[C@H](C(C)C)CC/C(C)=C/CC1 | inactive |
| CC(=O)/C=C/C(CC/C(C)=C/CC/C(C)=C/C(C)=O)C(C)C (stereo not given) [SECOCEMBRANOID] | Active |
| CC(=O)O[C@H]1/C=C(\C)CC/C=C(\C)[C@@H](O)C[C@@H](C(C)C)/C=C/[C@@](C)(O)C1 | Active |
